From ChEMBL document CHEMBL1255347, “Multiclonal outbreak of Klebsiella pneumoniae producing extended-spectrum beta-lactamase CTX-M-2 and novel variant CTX-M-59 in a neonatal intensive care unit in Brazil” (2008)
Converted amounts (≈) assume the structure as drawn.

Tests used:
Klebsiella pneumoniae [1] = test: Antimicrobial activity against CTX-M-2 producing Klebsiella pneumoniae with PFGE pulsotype A by Etest; type: functional
How it was run: (§1)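 Clinical K. pneumoniae isolates from a neonatal ICU outbreak near São Paulo were typed by XbaI PFGE using Tenover criteria. Cultures were grown in LB broth at 37°C. Etest MICs followed the manufacturer's instructions, with cefotaxime and ceftazidime each tested with and without clavulanic acid.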

Klebsiella pneumoniae [2] = test: Antimicrobial activity against CTX-M-2 producing Klebsiella pneumoniae with PFGE pulsotype B by Etest; type: functional; how it was run: as §1
Klebsiella pneumoniae [3] = test: Antimicrobial activity against CTX-M-59 producing Klebsiella pneumoniae with PFGE pulsotype C by Etest; type: functional
Klebsiella pneumoniae [4] = test: Antimicrobial activity against SHV-5 producing Klebsiella pneumoniae with PFGE pulsotype D by Etest; type: functional; how it was run: as §1
Klebsiella pneumoniae [5] = test: Antimicrobial activity against CTX-M-59 producing Klebsiella pneumoniae with PFGE pulsotype E by Etest; type: functional
Klebsiella pneumoniae [6] = test: Antimicrobial activity against CTX-M-2 producing Klebsiella pneumoniae with PFGE pulsotype F by Etest; type: functional
Klebsiella pneumoniae [7] = test: Antimicrobial activity against CTX-M-59 producing Klebsiella pneumoniae with PFGE pulsotype G by Etest; type: functional; how it was run: as §1
Klebsiella pneumoniae [8] = test: Antimicrobial activity against CTX-M-2 producing Klebsiella pneumoniae with PFGE pulsotype H by Etest; type: functional; how it was run: as §1
Klebsiella pneumoniae [9] = test: Antimicrobial activity against CTX-M-2 producing Klebsiella pneumoniae with PFGE pulsotype I by Etest; type: functional
Klebsiella pneumoniae [10] = test: Antimicrobial activity against CTX-M-2 producing Klebsiella pneumoniae with PFGE pulsotype J by Etest; type: functional
Escherichia coli [11] = test: Antimicrobial activity against Escherichia coli str. K-12 substr. DH10B harboring plasmid CTX-M-2; type: functional; conditions: K-12 DH10B
How it was run: (§2)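 blaCTX-M PCR products were cut with XbaI/BamHI and cloned into pBC-SK(−), then electroporated into E. coli DH10B. Transformants were selected on LB agar with ampicillin 50 μg/ml and chloramphenicol 30 μg/ml, and sequences were confirmed. These clones were used for β-lactam MICs, with and without clavulanic acid.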

Escherichia coli [12] = test: Antimicrobial activity against Escherichia coli str. K-12 substr. DH10B harboring plasmid CTX-M-2 in presence of clavulanic acid; type: functional; conditions: K-12 DH10B; how it was run: as §2
Escherichia coli [13] = test: Antimicrobial activity against Escherichia coli str. K-12 substr. DH10B harboring plasmid CTX-M-59; type: functional; conditions: K-12 DH10B; how it was run: as §2
Escherichia coli [14] = test: Antimicrobial activity against Escherichia coli str. K-12 substr. DH10B harboring plasmid CTX-M-59 in presence of clavulanic acid; type: functional; conditions: K-12 DH10B; how it was run: as §2
Klebsiella pneumoniae [15] = test: Antimicrobial activity against SHV-5 producing Klebsiella pneumoniae transconjugants/transformants with PFGE pulsotype D by Etest; type: functional
How it was run: (§3)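 The recipient was E. coli XL1-Blue Rifr NAr. Plasmids moved by broth mating, with transconjugants selected on LB agar containing ampicillin, rifampin and nalidixic acid, each at 50 μg/ml. Where mating failed, alkaline-lysis plasmid extracts were electroporated and selected on ampicillin 50 μg/ml. β-lactam MICs were read by Etest, with and without clavulanic acid.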

Klebsiella pneumoniae [16] = test: Antimicrobial activity against CTX-M-2 and TEM-1 producing Klebsiella pneumoniae transconjugants/transformants with PFGE pulsotype B by Etest in presence of clavulanic acid; type: functional; how it was run: as §3
Klebsiella pneumoniae [17] = test: Antimicrobial activity against CTX-M-59 and TEM-1 producing Klebsiella pneumoniae transconjugants/transformants with PFGE pulsotype C by Etest in presence of clavulanic acid; type: functional; how it was run: as §3
Klebsiella pneumoniae [18] = test: Antimicrobial activity against SHV-5 producing Klebsiella pneumoniae transconjugants/transformants with PFGE pulsotype D by Etest in presence of clavulanic acid; type: functional; how it was run: as §3
Klebsiella pneumoniae [19] = test: Antimicrobial activity against CTX-M-59 and TEM-1 producing Klebsiella pneumoniae transconjugants/transformants with PFGE pulsotype E by Etest in presence of clavulanic acid; type: functional; how it was run: as §3
Klebsiella pneumoniae [20] = test: Antimicrobial activity against CTX-M-2 and TEM-1 producing Klebsiella pneumoniae transconjugants/transformants with PFGE pulsotype F by Etest in presence of clavulanic acid; type: functional; how it was run: as §3
Klebsiella pneumoniae [21] = test: Antimicrobial activity against CTX-M-59 and TEM-1 producing Klebsiella pneumoniae transconjugants/transformants with PFGE pulsotype G by Etest in presence of clavulanic acid; type: functional; how it was run: as §3
Klebsiella pneumoniae [22] = test: Antimicrobial activity against CTX-M-2 and TEM-1 producing Klebsiella pneumoniae transconjugants/transformants with PFGE pulsotype H by Etest in presence of clavulanic acid; type: functional
Klebsiella pneumoniae [23] = test: Antimicrobial activity against CTX-M-2 and TEM-1 producing Klebsiella pneumoniae transconjugants/transformants with PFGE pulsotype I by Etest in presence of clavulanic acid; type: functional; how it was run: as §3
Klebsiella pneumoniae [24] = test: Antimicrobial activity against CTX-M-2 and TEM-1 producing Klebsiella pneumoniae transconjugants/transformants with PFGE pulsotype J by Etest in presence of clavulanic acid; type: functional; how it was run: as §3
Klebsiella pneumoniae [25] = test: Antimicrobial activity against CTX-M-2 producing Klebsiella pneumoniae with PFGE pulsotype A by Etest in presence of clavulanic acid; type: functional; how it was run: as §1
Klebsiella pneumoniae [26] = test: Antimicrobial activity against CTX-M-2 producing Klebsiella pneumoniae with PFGE pulsotype B by Etest in presence of clavulanic acid; type: functional; how it was run: as §1
Klebsiella pneumoniae [27] = test: Antimicrobial activity against CTX-M-59 producing Klebsiella pneumoniae with PFGE pulsotype C by Etest in presence of clavulanic acid; type: functional; how it was run: as §1
Klebsiella pneumoniae [28] = test: Antimicrobial activity against SHV-5 producing Klebsiella pneumoniae with PFGE pulsotype D by Etest in presence of clavulanic acid; type: functional
Klebsiella pneumoniae [29] = test: Antimicrobial activity against CTX-M-59 producing Klebsiella pneumoniae with PFGE pulsotype E by Etest in presence of clavulanic acid; type: functional
How it was run: (§4)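 MICs were determined by Etest strips following the manufacturer's instructions, using cefotaxime and ceftazidime each combined with clavulanic acid. The test strains were clinical NICU outbreak isolates confirmed as ESBL producers by disk diffusion. Pulsotypes were assigned by XbaI PFGE using Tenover relatedness criteria. Cultures were routinely grown in LB broth at 37°C.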

Klebsiella pneumoniae [30] = test: Antimicrobial activity against CTX-M-2 producing Klebsiella pneumoniae with PFGE pulsotype F by Etest in presence of clavulanic acid; type: functional; how it was run: as §1
Klebsiella pneumoniae [31] = test: Antimicrobial activity against CTX-M-59 producing Klebsiella pneumoniae with PFGE pulsotype G by Etest in presence of clavulanic acid; type: functional; how it was run: as §4
Klebsiella pneumoniae [32] = test: Antimicrobial activity against CTX-M-2 producing Klebsiella pneumoniae with PFGE pulsotype H by Etest in presence of clavulanic acid; type: functional
How it was run: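 Etest strips used per manufacturer's instructions to read MICs of cefotaxime and ceftazidime, each with clavulanic acid, on clinical NICU K. pneumoniae outbreak isolates. Isolates were typed by XbaI PFGE using Tenover criteria and routinely grown in LB broth at 37°C.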

Klebsiella pneumoniae [33] = test: Antimicrobial activity against CTX-M-2 producing Klebsiella pneumoniae with PFGE pulsotype I by Etest in presence of clavulanic acid; type: functional; how it was run: as §1
Klebsiella pneumoniae [34] = test: Antimicrobial activity against CTX-M-2 producing Klebsiella pneumoniae with PFGE pulsotype J by Etest in presence of clavulanic acid; type: functional; how it was run: as §1
Escherichia coli [35] = test: Antimicrobial activity against CTX-M-2 and TEM-1 producing Escherichia coli transconjugants/transformants with PFGE pulsotype A by Etest in presence of clavulanic acid
Klebsiella pneumoniae [36] = test: Antimicrobial activity against CTX-M-2 and TEM-1 producing Klebsiella pneumoniae transconjugants/transformants with PFGE pulsotype A by Etest; type: functional; how it was run: as §3
Klebsiella pneumoniae [37] = test: Antimicrobial activity against CTX-M-2 and TEM-1 producing Klebsiella pneumoniae transconjugants/transformants with PFGE pulsotype B by Etest; type: functional; how it was run: as §3
Klebsiella pneumoniae [38] = test: Antimicrobial activity against CTX-M-59 and TEM-1 producing Klebsiella pneumoniae transconjugants/transformants with PFGE pulsotype C by Etest; type: functional; how it was run: as §3
Klebsiella pneumoniae [39] = test: Antimicrobial activity against CTX-M-59 and TEM-1 producing Klebsiella pneumoniae transconjugants/transformants with PFGE pulsotype E by Etest; type: functional; how it was run: as §3
Klebsiella pneumoniae [40] = test: Antimicrobial activity against CTX-M-2 and TEM-1 producing Klebsiella pneumoniae transconjugants/transformants with PFGE pulsotype F by Etest; type: functional; how it was run: as §3
Klebsiella pneumoniae [41] = test: Antimicrobial activity against CTX-M-59 and TEM-1 producing Klebsiella pneumoniae transconjugants/transformants with PFGE pulsotype G by Etest; type: functional; how it was run: as §3
Klebsiella pneumoniae [42] = test: Antimicrobial activity against CTX-M-2 and TEM-1 producing Klebsiella pneumoniae transconjugants/transformants with PFGE pulsotype H by Etest; type: functional; how it was run: as §3
Klebsiella pneumoniae [43] = test: Antimicrobial activity against CTX-M-2 and TEM-1 producing Klebsiella pneumoniae transconjugants/transformants with PFGE pulsotype I by Etest; type: functional; how it was run: as §3
Klebsiella pneumoniae [44] = test: Antimicrobial activity against CTX-M-2 and TEM-1 producing Klebsiella pneumoniae transconjugants/transformants with PFGE pulsotype J by Etest; type: functional; how it was run: as §3

Molecule: CO/N=C(\C(=O)N[C@@H]1C(=O)N2C(C(=O)O)=C(COC(C)=O)CS[C@H]12)c1csc(N)n1 [CEFOTAXIME]
- MIC (Klebsiella pneumoniae [1]): > 256 µg/mL
- MIC (Klebsiella pneumoniae [2]): > 256 µg/mL
- MIC (Klebsiella pneumoniae [3]): > 256 µg/mL
- MIC (Klebsiella pneumoniae [4]): 48 µg/mL (≈ 105 µM)
- MIC (Klebsiella pneumoniae [5]): > 256 µg/mL
- MIC (Klebsiella pneumoniae [6]): > 256 µg/mL
- MIC (Klebsiella pneumoniae [7]): > 256 µg/mL
- MIC (Klebsiella pneumoniae [8]): > 256 µg/mL
- MIC (Klebsiella pneumoniae [9]): > 256 µg/mL
- MIC (Klebsiella pneumoniae [10]): > 256 µg/mL
- MIC (Escherichia coli [11]): 128 µg/mL (≈ 281 µM)
- MIC (Escherichia coli [12]): 0.094 µg/mL
- MIC (Escherichia coli [13]): 96 µg/mL (≈ 211 µM)
- MIC (Escherichia coli [14]): 0.094 µg/mL
- MIC (Klebsiella pneumoniae [15]): 12 µg/mL (≈ 26.3 µM)
- MIC (Klebsiella pneumoniae [16]): 0.094 µg/mL
- MIC (Klebsiella pneumoniae [17]): 0.19 µg/mL
- MIC (Klebsiella pneumoniae [18]): 0.47 µg/mL
- MIC (Klebsiella pneumoniae [19]): 0.25 µg/mL
- MIC (Klebsiella pneumoniae [20]): 0.125 µg/mL
- MIC (Klebsiella pneumoniae [21]): 0.19 µg/mL
- MIC (Klebsiella pneumoniae [22]): 0.94 µg/mL
- MIC (Klebsiella pneumoniae [23]): 0.125 µg/mL
- MIC (Klebsiella pneumoniae [24]): 0.125 µg/mL
- MIC (Klebsiella pneumoniae [25]): 0.094 µg/mL
- MIC (Klebsiella pneumoniae [26]): 0.094 µg/mL
- MIC (Klebsiella pneumoniae [27]): 0.094 µg/mL
- MIC (Klebsiella pneumoniae [28]): 0.047 µg/mL
- MIC (Klebsiella pneumoniae [29]): 0.125 µg/mL
- MIC (Klebsiella pneumoniae [30]): 0.094 µg/mL
- MIC (Klebsiella pneumoniae [31]): 0.5 µg/mL
- MIC (Klebsiella pneumoniae [32]): 1 µg/mL
- MIC (Klebsiella pneumoniae [33]): 0.094 µg/mL
- MIC (Klebsiella pneumoniae [34]): 0.094 µg/mL
- MIC (Escherichia coli [35]): 0.094 µg/mL

Molecule: GENTAMICIN
- MIC (Klebsiella pneumoniae [1]): > 256 µg/mL
- MIC (Klebsiella pneumoniae [2]): > 256 µg/mL
- MIC (Klebsiella pneumoniae [3]): > 256 µg/mL
- MIC (Klebsiella pneumoniae [4]): 24 µg/mL
- MIC (Klebsiella pneumoniae [5]): > 256 µg/mL
- MIC (Klebsiella pneumoniae [6]): > 256 µg/mL
- MIC (Klebsiella pneumoniae [7]): > 256 µg/mL
- MIC (Klebsiella pneumoniae [8]): > 256 µg/mL
- MIC (Klebsiella pneumoniae [9]): 256 µg/mL
- MIC (Klebsiella pneumoniae [36]): > 256 µg/mL
- MIC (Klebsiella pneumoniae [37]): > 256 µg/mL
- MIC (Klebsiella pneumoniae [38]): > 256 µg/mL
- MIC (Klebsiella pneumoniae [15]): 24 µg/mL
- MIC (Klebsiella pneumoniae [39]): > 256 µg/mL
- MIC (Klebsiella pneumoniae [40]): > 256 µg/mL
- MIC (Klebsiella pneumoniae [41]): > 256 µg/mL
- MIC (Klebsiella pneumoniae [42]): > 256 µg/mL
- MIC (Klebsiella pneumoniae [43]): > 256 µg/mL
- MIC (Klebsiella pneumoniae [44]): 128 µg/mL

Molecule: O=C(O)c1cn(C2CC2)c2cc(N3CCNCC3)c(F)cc2c1=O [CIPROFLOXACIN]
- MIC (Klebsiella pneumoniae [1]): 0.023 µg/mL (≈ 0.0694 µM)
- MIC (Klebsiella pneumoniae [2]): 0.032 µg/mL (≈ 0.0966 µM)
- MIC (Klebsiella pneumoniae [3]): 0.032 µg/mL (≈ 0.0966 µM)
- MIC (Klebsiella pneumoniae [4]): 0.023 µg/mL (≈ 0.0694 µM)
- MIC (Klebsiella pneumoniae [5]): 0.032 µg/mL (≈ 0.0966 µM)
- MIC (Klebsiella pneumoniae [7]): 0.125 µg/mL (≈ 0.377 µM)
- MIC (Klebsiella pneumoniae [8]): 0.023 µg/mL (≈ 0.0694 µM)
- MIC (Klebsiella pneumoniae [9]): 0.032 µg/mL (≈ 0.0966 µM)
- MIC (Klebsiella pneumoniae [10]): 0.023 µg/mL (≈ 0.0694 µM)
